Laboratory results: ChEMBL document CHEMBL4219244, “Blocking Alcoholic Steatosis in Mice with a Peripherally Restricted Purine Antagonist of the Type 1 Cannabinoid Receptor” (J Med Chem, 2018)
Blank lines part the entries; values can stand above or below the molecule they belong to. The source made the active and inactive calls. The calls are words filed in the database; no cut-off is given here.

Key:
[1] = target: Cannabinoid receptor 2 (Homo sapiens, UniProt P34972); experiment: Displacement of [3H]CP55940 from human CB2 expressed in CHOK1 cell membranes
Sequence of Cannabinoid receptor 2 (P34972 whole entry): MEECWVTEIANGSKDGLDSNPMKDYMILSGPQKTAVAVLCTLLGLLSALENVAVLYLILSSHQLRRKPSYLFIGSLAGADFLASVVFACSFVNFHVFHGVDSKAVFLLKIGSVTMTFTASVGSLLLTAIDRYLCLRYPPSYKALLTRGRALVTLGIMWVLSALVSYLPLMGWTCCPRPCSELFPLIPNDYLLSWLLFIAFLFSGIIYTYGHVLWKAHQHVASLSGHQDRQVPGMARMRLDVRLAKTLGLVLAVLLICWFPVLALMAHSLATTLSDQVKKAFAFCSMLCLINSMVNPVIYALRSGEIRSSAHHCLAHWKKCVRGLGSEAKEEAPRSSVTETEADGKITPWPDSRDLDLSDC

[2] = target: Cannabinoid receptor 1 (Homo sapiens, UniProt P21554); experiment: Displacement of [3H]CP55940 from human CB1 expressed in CHOK1 cell membranes
Sequence of Cannabinoid receptor 1 (P21554 whole entry): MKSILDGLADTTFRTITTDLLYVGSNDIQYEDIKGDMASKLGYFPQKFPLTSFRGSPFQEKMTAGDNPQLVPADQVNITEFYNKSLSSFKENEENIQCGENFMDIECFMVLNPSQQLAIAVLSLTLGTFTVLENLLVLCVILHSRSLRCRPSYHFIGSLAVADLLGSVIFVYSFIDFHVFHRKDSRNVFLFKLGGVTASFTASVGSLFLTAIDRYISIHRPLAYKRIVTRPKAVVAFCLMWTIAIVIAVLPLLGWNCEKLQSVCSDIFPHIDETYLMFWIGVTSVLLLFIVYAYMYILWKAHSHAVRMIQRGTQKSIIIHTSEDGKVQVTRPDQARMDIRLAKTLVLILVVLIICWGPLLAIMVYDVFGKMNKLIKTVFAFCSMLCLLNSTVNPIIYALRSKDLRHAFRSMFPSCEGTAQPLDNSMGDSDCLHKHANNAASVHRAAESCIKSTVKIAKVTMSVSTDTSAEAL

[3] = organism: Homo sapiens; experiment: Selectivity ratio of Ki for human CB2 to Ki for human CB1
Method in brief: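 Displacement of [3H]CP55940 binding to membranes from CHO cells overexpressing human CB1 or human CB2. Ki was determined at each receptor, and the ratio was taken as Ki(hCB2)/Ki(hCB1). Values are averages of three to six measurements.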

[4] = Drug uptake in C57BL/6 mouse brain at 5 mg/kg, po after 0.6 to 24 hrs by LC-MS method; assay type: ADME, organism-based; conditions: in vivo
[5] = tested on: Mus musculus; experiment: Suppression of CP55940-induced hypothermia in C57BL/6 mouse assessed as reduction in body temperature at 30 mg/kg, po administered via gavage pretreated for 30 mins followed by CP55940 addition measured at regular interval up to 4 hrs; assay type: ADME, organism-based; conditions: in vivo
Method in brief: (§1)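 Female C57BL6 mice, acclimated 2 weeks, given test agent or vehicle by oral gavage; after 30 min, CP55940 0.56 mg/kg ip in corn oil. Rectal temperature recorded at regular intervals up to 4 h. Six animals per group; means and standard deviations; two-way ANOVA versus vehicle.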

[6] = tested on: Mus musculus; experiment: Anti-hepatic steatosis activity in alcohol-induced hepatic steatosis C57BL/6 mouse model assessed as reduction in hepatic lipid accumulation at 1.25 mg/kg, po bid administered via gavage treated for 2 weeks by oil red o-staining based histopathological assay; assay type: functional, organism-based
Method in brief: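 Female C57BL6 mice on Lieber-DeCarli liquid diet; ethanol raised progressively 1 to 5% (v/v) over 15 days, then 4 further weeks; pair-fed controls on control diet. Drug suspended in 0.5% sodium carboxymethylcellulose, 1% NMP, 0.3% Tween 80, given 1.25 mg/kg twice daily by gavage for last 2 weeks. Liver sections (10 μm, OCT) stained with Oil Red O; droplets counted in six grids per image; n = 6 per group; ANOVA.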

[7] = Aqueous kinetic solubility of the compound in 10 mM phosphate buffer at pH 7.4 after 90 mins by LC/MS analysis; assay type: physicochemical; conditions: read-out: Kinetic_solubility
Method in brief: (§2)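 10 mM DMSO stocks diluted into 10 mM phosphate buffer (final DMSO 1%), shaken 90 min at room temperature, filtered through 0.4 μm plates. Filtrate concentration quantified by LC/MS against a six-point standard curve. Mean of three determinations.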

[8] = Drug uptake in C57BL/6 mouse brain at 1.25 mg/kg, po bid administered via gavage treated for 7 days measured at 0.5 to 24 hrs post last dose; assay type: ADME, organism-based; conditions: in vivo
[9] = Drug uptake in alcohol-induced hepatic steatosis C57BL/6 mouse model brain at 1.25 mg/kg, po bid administered via gavage treated for 2 weeks measured at 16 hrs post last dose by LC-MS method; assay type: ADME, organism-based; conditions: in vivo
[10] = tested on: Mus musculus; experiment: Suppression of CP55940-induced hypothermia in C57BL/6 mouse assessed as reduction in body temperature at 10 mg/kg, po administered via gavage pretreated for 30 mins followed by CP55940 addition measured at regular interval up to 4 hrs; assay type: ADME, organism-based; conditions: in vivo; method in brief: as §1
[11] = Aqueous kinetic solubility of the compound in 10 mM phosphate buffer at pH 1.6 after 90 mins by LC/MS analysis; assay type: physicochemical; conditions: read-out: Kinetic_solubility; method in brief: as §2

Compound: N#Cc1ccccc1N1CCN(c2ncnc3c2nc(-c2ccccc2Cl)n3-c2ccc(Cl)cc2)CC1
Ki [1]: > 10000 nM

Compound: FC(F)(F)Oc1ccccc1CN1CCN(c2ncnc3c2nc(-c2ccccc2Cl)n3-c2ccc(Cl)cc2)CC1
Ki [1]: > 10000 nM

Compound: COc1ccc(CN2CCN(c3ncnc4c3nc(-c3ccccc3Cl)n4-c3ccc(Cl)cc3)CC2)cc1
Ki [1]: > 10000 nM

Compound: N#CC(c1ccccc1)N1CCN(c2ncnc3c2nc(-c2ccccc2Cl)n3-c2ccc(Cl)cc2)CC1 (stereo not given)
Ki [1]: 460 nM
Ki [2]: 7 nM
Ratio Ki [3]: 66

Compound: COc1ccccc1N1CCN(c2ncnc3c2nc(-c2ccccc2Cl)n3-c2ccc(Cl)cc2)CC1
Ki [1]: 5000 nM
Ki [2]: 2 nM

Drug uptake [4]: Active
Compound: Cc1c(C(=O)NN2CCCCC2)nn(-c2ccc(Cl)cc2Cl)c1-c1ccc(Cl)cc1 [RIMONABANT]

Compound: Clc1ccc(-n2c(-c3ccccc3Cl)nc3c(N4CCN(Cc5ccccc5)CC4)ncnc32)cc1
Ki [1]: 430 nM
Ki [2]: 4 nM
Ratio Ki [3]: 110

Compound: COc1ccc(N2CCN(c3ncnc4c3nc(-c3ccccc3Cl)n4-c3ccc(Cl)cc3)CC2)cc1
Ki [1]: > 10000 nM

Compound: Cc1ccc(CN2CCN(c3ncnc4c3nc(-c3ccccc3Cl)n4-c3ccc(Cl)cc3)CC2)cc1
Ki [1]: > 10000 nM

Compound: Oc1cccc(N2CCN(c3ncnc4c3nc(-c3ccccc3Cl)n4-c3ccc(Cl)cc3)CC2)c1
Ki [1]: > 10000 nM
Ki [2]: 25 nM

Compound: Clc1ccc(-n2c(-c3ccccc3Cl)nc3c(N4CCN(CCc5ccncc5)CC4)ncnc32)cc1
Ki [1]: 630 nM
Ki [2]: 12 nM
Ratio Ki [3]: 52

Compound: CCNC1(C(N)=O)CCN(c2ncnc3c2nc(-c2ccccc2Cl)n3-c2ccc(Cl)cc2)CC1 [OTENABANT]
Activity [5]: Toxic

solubility kinetic at […] [7]: < 0.4 µM
Drug uptake [8]: Not Active
Drug uptake [9]: Not Active
solubility kinetic at […] [11]: > 200 µM
Compound: Clc1ccc(-n2c(-c3ccccc3Cl)nc3c(N4CCN(Cc5ccccc5Cl)CC4)ncnc32)cc1
Activity [6]: Active
Activity [10]: Non-Toxic

Compound: Clc1ccc(-n2c(-c3ccccc3Cl)nc3c(N4CCN(c5ccccc5)CC4)ncnc32)cc1
Ki [1]: > 10000 nM

Compound: Cc1ccccc1CN1CCN(c2ncnc3c2nc(-c2ccccc2Cl)n3-c2ccc(Cl)cc2)CC1
Ki [1]: 4600 nM

Compound: N#Cc1ccc(N2CCN(c3ncnc4c3nc(-c3ccccc3Cl)n4-c3ccc(Cl)cc3)CC2)cc1
Ki [1]: > 10000 nM

Compound: Clc1ccc(CN2CCN(c3ncnc4c3nc(-c3ccccc3Cl)n4-c3ccc(Cl)cc3)CC2)cc1
Ki [1]: > 10000 nM
